Measured values pooled from the literature.
Protocols differ between the studies behind these lines.
Target: MAP kinase-activated protein kinase 2 (MAPKAPK2, Homo sapiens, UniProt P49137)

Compound	effect on	action	technique	tested at	endpoint	value
C#Cc1cnc(Nc2ccnc(CO)c2)nc1Nc1ccccc1S(C)(=O)=NC#N (stereo not drawn)	cell-free assay			1 µM	remaining signal	100%
C=CC(=O)N1CCC[C@@H](n2nc(-c3ccc(Oc4ccccc4)cc3)c3c(N)ncnc32)C1	enzyme activity	inhibitor		1 µM	inhibition	0%
COc1ccc2oc(-c3ccc4nc(N)oc4c3)c/c(=N\c3ccccc3NC(=O)CCN)c2c1	binding			1 µM	remaining binding	103%
C=CC(=O)N1CCC([C@@H]2CCNc3c(C(N)=O)c(-c4ccc(Oc5ccccc5)cc4)nn32)CC1	enzyme activity	inhibitor		1 µM	inhibition	29%
CCCCC(=O)Nc1ccc(-c2ccc3ncn(CCC)c(=O)c3c2)cn1	binding		competition with immobilised ligand	0.5 µM	remaining binding	100%
COc1ccc2[nH]c3c4[nH]c5ccc(OC)cc5c4c4c(c3c2c1)C(=O)NC4=O	binding			1 µM	remaining binding	100%
C1=C/COCc2cc(ccc2OCCN2CCCC2)Nc2nccc(n2)-c2cccc(c2)COC/1	binding			0.1 µM	remaining binding	100%
CN1CCN(C(=O)c2ccc(NC(=O)Nc3ccc(N(C)c4ccnc(Nc5ccc(CS(C)(=O)=O)cc5)n4)cc3)cc2)CC1	binding			1 µM	remaining binding	100%
N#Cc1ccc(NC(=O)Nc2ccccc2)cc1	cell-free assay		competition with immobilised ligand	25 µM	remaining binding	65%
